The text below walks through data of ChEMBL document CHEMBL1127740, “The discovery of capsazepine, the first competitive antagonist of the sensory neuron excitants capsaicin and resiniferatoxin” (J Med Chem, 1994).

The species entered for test [1] is Rattus norvegicus. Kind of test: In vitro antagonist activity against [Ca2+] uptake in neonatal rat cultured spinal sensory neurons. It counts as functional. In outline: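 Cultured neonatal rat DRG neurons (3–7 days old, non-neuronal cells removed with cytosine arabinoside) were washed in Ca-free HEPES BSS, pH 7.4. 45Ca2+ uptake stimulated by a fixed 0.5 μM agent was measured with test compound in 1% DMSO over 10 min at room temperature. Cells were lysed with SDS and scintillation counted. IC50 is 50% reduction of the evoked response, from ≥6 replicates/concentration.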

Test [2] is filed under the species Rattus norvegicus. Briefly: In vitro agonist activity against [Ca2+] uptake in neonatal rat cultured spinal sensory neurons. It counts as functional. The procedure, abridged:
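Neonatal rat dorsal root ganglia were dissociated with collagenase then trypsin and cultured with 10% horse serum, 1 μg/mL NGF and 48 h of 10^-4 M cytosine arabinoside. Assays used 3–7-day cultures washed in Ca-free HEPES-buffered BSS (pH 7.4). Compound with 10 μCi/mL 45Ca2+ and 1% DMSO was applied for 10 min at room temperature; SDS extract was scintillation counted. Medium-only background; EC50 from ≥6 replicates/concentration.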

Where only a bound is given, the exact number is not on record here.

As usually defined, the IC50 is the midpoint of a concentration-inhibition curve. A high value points to weaker potency. The term EC50 denotes the concentration needed to bring the measured effect to its halfway point. A high value points to a less potent agent.

In the test listed under Rattus norvegicus [1], `Oc1ccc2c(c1O)CCN(C(=S)NCCc1ccc(Cl)cc1)C2` gave an IC50 of 440 nM. Further, the EC50 in the test listed under Rattus norvegicus [2] is over 100000 nM.
The compound `Oc1cc2c(cc1O)CN(C(=S)NCCc1ccc(Cl)cc1)CC2` had a 50% effective concentration (EC50) in the test filed under Rattus norvegicus [2] of 290 nM.
As for `CCCCCCCC/N=C(\S)N1CCc2c(ccc(O)c2O)C1`, it took 3480 nM to reach half-maximal inhibition in the test listed under Rattus norvegicus [1] (IC50). The compound also gave an EC50 in the test filed under Rattus norvegicus [2] of over 100000 nM.
In the test listed under Rattus norvegicus [2], `Oc1ccc(CNC(=S)NCCc2ccc(Cl)cc2)cc1O` registered an EC50 of 100 nM.
Compound `Oc1cc2c(cc1O)CN(C(=S)NCCc1ccc(Cl)cc1)C2` gave an EC50 in the test listed under Rattus norvegicus [2] of 550 nM.
As to `COc1cc2c(cc1OC)CN(/C(S)=N/CCc1ccc(Cl)cc1)CCC2`, the IC50 in the test listed under Rattus norvegicus [1] is 6990 nM. The same compound came in with an EC50 in the test listed under Rattus norvegicus [2] of over 100000 nM.
For `CCCCCCCC/N=C(\S)NCc1ccc(O)c(OC)c1`, the EC50 in the test listed under Rattus norvegicus [2] is 60 nM.
For `COc1cc2c(cc1O)CCN(/C(S)=N/CCc1ccc(Cl)cc1)C2`, inhibition in the test listed under Rattus norvegicus [1] was half-maximal at 1230 nM (IC50). The EC50 in the test filed under Rattus norvegicus [2] was 1090 nM.
As to `CCCCCCCC/N=C(\S)N1CCc2cc(O)c(O)cc2C1`, the EC50 in the test filed under Rattus norvegicus [2] turned out to be 740 nM.
Take `COc1cc2c(cc1O)CN(/C(S)=N/CCc1ccc(Cl)cc1)CC2`: in the test filed under Rattus norvegicus [2], it took 1230 nM to reach a half-maximal effect (EC50).
On the same count and under the same terms, then `COc1cc(C/N=C(\S)NCCc2ccc(Cl)cc2)ccc1O`, with 60 nM.
Consider `COc1cc2c(cc1O)CN(/C(S)=N/CCc1ccc(Cl)cc1)C2`, for which the IC50 in the test listed under Rattus norvegicus [1] was over 100000 nM. Further, the EC50 in the test filed under Rattus norvegicus [2] was over 100000 nM.
On to `Oc1cc2c(cc1O)CN(C(=S)NCCc1ccc(Cl)cc1)CCC2` [CAPSAZEPINE], for which the IC50 in the test listed under Rattus norvegicus [1] was determined as 420 nM. Further, the EC50 in the test filed under Rattus norvegicus [2] is over 100000 nM.
